Laboratory results published in PMC4081462 (Molecular diversity, 2014).
Counter-ions that a name gives are not always drawn.

What was measured:
HT29 = assay: Antiproliferative assay; assay type: cell-based; conditions: Homo sapiens, HT-29, 72 h, read-out: In vitro cytotoxic activity IC50, HT29
[1] = test system: HeLa, HT29, SEM, and Jurkat tumor cells; assay: Cytotoxicity on tumor cell panel; assay type: cell-based, human
Outline: (§1)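 Cells from ATCC. Jurkat and SEM were grown in RPMI-1640, and HeLa and HT-29 in DMEM, each with 115 units/mL penicillin G, 115 µg/mL streptomycin and 10% FBS. 8 × 10³ cells/well were seeded 18 h ahead (37 °C, 5% CO2). The medium was then replaced with test compound at several concentrations (10 mM DMSO stock) for 72 h at 37 °C. MTT read-out was at 560 nm; IC50 is 50% proliferation inhibition.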

bovine brain tubulin = assay: Inhibition of tubulin assembly; assay type: biochemical; conditions: for IC50: read-out: Inhibition of tubulin assembly IC50 ± SD, 10 µM bovine brain tubulin, 0.4 mM GTP, 30 °C, 20 min
Outline: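 10 µM bovine brain tubulin in glutamate buffer was preincubated with varying test compound concentrations at 30 °C, then chilled to 0 °C. 0.4 mM GTP was added and the mixture rewarmed to 30 °C in a recording spectrophotometer. Assembly was followed as turbidity at 350 nm. IC50 is the concentration cutting assembly extent by 50% after 20 min.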

tubulin [2] = assay: Inhibition of [3H]dolastatin 10 binding to tubulin; design: species or system bovine; conditions: for Inhibition of binding of [3H]dolastatin 10, % inhibition ± SD: 10 µM tubulin, 10 µM radiolabeled ligand
Outline: (§2)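 Radioligand binding in 0.1 M MES (pH 6.9) with 0.5 mM MgCl2, 10 µM tubulin (1.0 mg/mL), 10 µM radiolabeled ligand and inhibitors at different concentrations. Ligands were mixed before tubulin was added, then incubated 15 min at around 20 °C. Duplicate aliquots were run through Sephadex G-50 superfine syringe columns equilibrated in 0.1 M MES-0.5 mM MgCl2 (pH 6.9). At least two experiments per condition.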

SEM cells = assay: Antiproliferative assay; assay type: cell-based; conditions: Homo sapiens, B-cell, 72 h, read-out: In vitro cytotoxic activity IC50, SEM
Outline: as §1

HeLa = assay: Antiproliferative assay; assay type: cell-based; conditions: Homo sapiens, 72 h, read-out: In vitro cytotoxic activity IC50, HeLa
tubulin [3] = assay: Inhibition of [3H]halichondrin B binding to tubulin; design: species or system bovine; conditions: for Inhibition of binding of [3H]halichondrin B, % inhibition ± SD: 10 µM tubulin, 10 µM radiolabeled ligand
Outline: as §2

Jurkat = assay: Antiproliferative assay; assay type: cell-based; conditions: Homo sapiens, 72 h, read-out: In vitro cytotoxic activity IC50, Jurkat
Outline: as §1

tubulin [4] = assay: Inhibition of [3H]vinblastine binding to tubulin; design: species or system bovine; conditions: for Inhibition of binding of [3H]vinblastine, % inhibition ± SD: 10 µM tubulin, 10 µM radiolabeled ligand
Outline: as §2

SMILES | IC50 (HT29) [µM] | Cytotoxic activity (in words) [1] | Inhibition of tubulin assembly (in words) (bovine brain tubulin) | IC50 (bovine brain tubulin) [µM] | Inhibition of the binding of [3H]dolastatin 10 (in words) (tubulin [2]) | Inhibition of binding of [3H]dolastatin 10, % inhibition ± SD (tubulin [2]; inhibitor 5 µM) [%] | Inhibition of binding of [3H]dolastatin 10, % inhibition ± SD (tubulin [2]; inhibitor 20 µM) [%] | IC50 (SEM cells) [µM] | IC50 (HeLa) [µM] | Inhibition of the binding of [3H]halichondrin B (in words) (tubulin [3]) | Inhibition of binding of [3H]halichondrin B, % inhibition ± SD (tubulin [3]; inhibitor 5 µM) [%] | Inhibition of binding of [3H]halichondrin B, % inhibition ± SD (tubulin [3]; inhibitor 20 µM) [%] | IC50 (Jurkat) [µM] | Inhibition of the binding of [3H]vinblastine (in words) (tubulin [4]) | Inhibition of binding of [3H]vinblastine, % inhibition ± SD (tubulin [4]; inhibitor 5 µM) [%] | Inhibition of binding of [3H]vinblastine, % inhibition ± SD (tubulin [4]; inhibitor 20 µM) [%]
CN[C@H](C(=O)N[C@H](C(=O)N(C)[C@H](/C=C(\C)C(=O)O)C(C)C)C(C)(C)C)C(C)(C)c1ccccc1 [Compound 2, taltobulin] | 0.0003 ± 0.0001 | nanomolar IC50 values | active | 1.2 ± 0.01 | active | 0 ± 0 | 30 ± 1 | 0.0001 ± 5e-05 | 0.0002 ± 0.0001 | active | 38 ± 6 | 63 ± 1 | 0.0002 ± 0.0005 | active | 29 ± 9 | 60 ± 2
CN[C@H](C(=O)N[C@H](C(=O)N(C)[C@H](/C=C(\C)C(=O)O)C(C)C)C(C)(C)C)C(C)(C)c1cn(C)c2ccccc12 [Compound 1, hemiasterlin] | – | – | active | 1.3 ± 0.05 | active | 19 ± 7 | 89 ± 1 | – | – | active | 38 ± 4 | 92 ± 2 | – | active | 14 ± 4 | 66 ± 4
CN[C@H](C(=O)N[C@H](C(=O)N(C)c1cc(C(=O)O)ccc1C)C(C)C)C(C)(C)c1ccccc1.O=C(O)C(F)(F)F [Compound 4, 3-((S)-N,3-Dimethyl-2-((S)-3-methyl-2-(methylamino)-3-phenylbutanamido)butanamido)-4-methylbenzoic acid trifluoroacetate] | 2.7 ± 0.2 | – | – | > 20 | – | – | 0 ± 0 | > 10 | 5.3 ± 0.6 | – | – | 3 ± 1 | 0.29 ± 0.05 | – | – | 9 ± 1
CN[C@H](C(=O)N[C@H](C(=O)N(C)c1cccc(C(=O)O)c1)C(C)C)C(C)(C)c1ccccc1.O=C(O)C(F)(F)F [Compound 3, 3-((S)-N,3 Dimethyl-2-((S)-3-methyl-2-(methylamino)-3-phenylbutanamido)butanamido) benzoic acid trifluoroacetate] | 1.9 ± 0.5 | – | – | > 20 | – | – | 7 ± 3 | > 10 | 4.7 ± 0.5 | – | – | 0 ± 0 | 0.15 ± 0.02 | – | – | 2 ± 1
CN[C@H](C(=O)N[C@H](C(=O)N(C)c1cc(C(=O)O)ccc1OC)C(C)C)C(C)(C)c1ccccc1.O=C(O)C(F)(F)F [Compound 5, 3-((S)-N,3-Dimethyl-2-((S)-3-methyl-2-(methylamino)-3-phenylbutanamido)butanamido)-4-methoxybenzoic acid trifluoroacetate] | > 10 | – | – | > 20 | – | – | 8 ± 2 | > 10 | > 10 | – | – | 0 ± 0 | > 10 | – | – | 0 ± 0
CN[C@H](C(=O)N[C@H](C(=O)N(C)[C@H](c1nc(C(=O)O)co1)C(C)C)C(C)C)C(C)(C)c1ccccc1 [Compound 8, 2-((S)-1-((S)-N,3-Dimethyl-2-((S)-3-methyl-2-(methylamino)-3-phenylbutanamido)butanamido)-2-methylpropyl)oxazole-4-carboxylic acid trifluoroacetate] | > 10 | – | – | – | – | – | – | > 10 | > 10 | – | – | – | > 10 | – | – | –
